Reference: ChEMBL document CHEMBL4610112, “Novel Pyrrolopyridone Bromodomain and Extra-Terminal Motif (BET) Inhibitors Effective in Endocrine-Resistant ER+ Breast Cancer with Acquired Resistance to Fulvestrant and Palbociclib” (J Med Chem, 2020)
The source made the active and inactive calls. The rule behind the calls is not given here.

Columns and labels:
[1] = Growth inhibition of fulvestrant-resistant human MCF7:CFR cells measured after 5 days by Hoechst 33342 dye based imaging analysis; type: functional, cell-based; conditions: 120 h
Method in brief: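 MCF-7:CFR cells kept 2 days in phenol red-free RPMI 1640 with 10% charcoal–dextran FBS, then seeded at 2000 cells/well. Single treatment at 0.1 nM–10 μM (0.1% DMSO final) for 5 days. Nuclei stained with Hoechst 33342 and counted by imaging. Survival normalized to DMSO (100%) and JQ1 3 μM (0%). Mean ± SEM from at least two passages, triplicates in each.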

[2] = target: T1, Bromodomain-containing protein 4 (Homo sapiens, UniProt O60885); test: Displacement of APC-labeled biotinylated-avidin from Euphorium-chelated recombinant human BRD4 bromodomain 1 expressed in Escherichia coli preincubated for 15 mins followed by APC-labeled biotinylated-avidin addition and measured after 1 hr under dark condition by TR-FRET assay
CYP3A4 = CYP3A4 (Homo sapiens, UniProt P08684); test: Inhibition of human CYP3A4 at 10 uM; type: ADME
Sequence of CYP3A4 (P08684 whole entry): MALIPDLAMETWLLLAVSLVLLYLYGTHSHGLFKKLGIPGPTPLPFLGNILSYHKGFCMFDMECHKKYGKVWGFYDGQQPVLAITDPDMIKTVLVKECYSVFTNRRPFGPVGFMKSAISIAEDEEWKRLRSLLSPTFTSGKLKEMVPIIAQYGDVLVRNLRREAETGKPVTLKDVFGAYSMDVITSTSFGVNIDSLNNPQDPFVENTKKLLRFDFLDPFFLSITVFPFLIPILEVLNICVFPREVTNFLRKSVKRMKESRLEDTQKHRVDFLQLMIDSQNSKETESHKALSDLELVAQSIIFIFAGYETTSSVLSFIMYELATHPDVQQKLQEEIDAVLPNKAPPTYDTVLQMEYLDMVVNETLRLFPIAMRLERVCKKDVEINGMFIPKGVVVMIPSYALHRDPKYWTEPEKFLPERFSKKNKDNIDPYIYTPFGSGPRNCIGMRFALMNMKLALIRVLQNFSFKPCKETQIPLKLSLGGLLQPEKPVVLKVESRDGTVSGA

CYP2A6 = CYP2A6 (Homo sapiens, UniProt P11509); test: Inhibition of human CYP2A6 at 10 uM; type: ADME
Sequence of CYP2A6 (P11509 whole entry): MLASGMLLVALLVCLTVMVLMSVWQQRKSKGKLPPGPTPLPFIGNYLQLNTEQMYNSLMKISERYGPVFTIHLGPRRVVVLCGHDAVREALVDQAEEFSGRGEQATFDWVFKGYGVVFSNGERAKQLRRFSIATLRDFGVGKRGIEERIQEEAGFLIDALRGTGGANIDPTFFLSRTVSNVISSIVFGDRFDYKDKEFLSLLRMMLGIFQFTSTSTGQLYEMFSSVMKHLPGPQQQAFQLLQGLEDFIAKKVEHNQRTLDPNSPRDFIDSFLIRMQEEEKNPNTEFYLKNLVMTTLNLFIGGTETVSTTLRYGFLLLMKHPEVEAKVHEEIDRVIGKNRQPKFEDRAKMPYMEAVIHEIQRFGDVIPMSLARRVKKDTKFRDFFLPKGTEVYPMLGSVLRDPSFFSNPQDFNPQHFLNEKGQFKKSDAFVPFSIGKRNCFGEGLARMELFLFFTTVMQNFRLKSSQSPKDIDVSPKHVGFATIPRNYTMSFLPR

CYP2C8 = CYP2C8 (Homo sapiens, UniProt P10632); test: Inhibition of human CYP2C8 at 10 uM; type: ADME
Sequence of CYP2C8 (P10632 whole entry): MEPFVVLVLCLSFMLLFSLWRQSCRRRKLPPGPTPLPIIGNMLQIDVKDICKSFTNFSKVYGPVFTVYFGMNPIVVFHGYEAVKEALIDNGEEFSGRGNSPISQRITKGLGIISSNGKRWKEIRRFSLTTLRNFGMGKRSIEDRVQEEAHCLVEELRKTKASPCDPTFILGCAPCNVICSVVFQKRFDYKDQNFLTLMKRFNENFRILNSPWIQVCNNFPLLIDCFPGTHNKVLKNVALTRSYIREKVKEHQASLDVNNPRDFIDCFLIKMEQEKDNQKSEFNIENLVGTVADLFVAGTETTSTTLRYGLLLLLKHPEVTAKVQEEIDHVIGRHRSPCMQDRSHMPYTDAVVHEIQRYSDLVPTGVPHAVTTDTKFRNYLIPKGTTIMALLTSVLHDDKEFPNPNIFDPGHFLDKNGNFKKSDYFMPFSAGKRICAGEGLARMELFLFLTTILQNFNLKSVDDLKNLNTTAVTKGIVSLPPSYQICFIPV

[3] = target: T1, Bromodomain-containing protein 4; test: Displacement of APC-labeled biotinylated-avidin from Euphorium-chelated recombinant human BRD4 bromodomain 2 expressed in Escherichia coli preincubated for 15 mins followed by APC-labeled biotinylated-avidin addition and measured after 1 hr under dark condition by TR-FRET assay
MCF7:TAM1 [4] = test: Antitumor activity against human MCF7:TAM1 cells xenografted in ovariectomized athymic Nude-Foxn1 mouse assessed as tumor growth inhibition at 50 mg/kg/day, po administered via gavage for 4 weeks; type: functional, organism-based
MCF7:CFR [5] = test: Down regulation of c-MYC gene expression in fulvestrant-resistant human MCF7:CFR cells at 100 nM measured after 24 hrs; type: functional, cell-based
Method in brief: (§1)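 MCF-7:CFR cells exposed to compound at 100 nM, with DMSO (0.01%) as control, for 24 h. RNA extracted and analysed by RNA-seq. Values are log2-fold changes in gene expression against the vehicle control.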

MCF7:CFR [6] = test: Down regulation of cyclin-D gene expression in fulvestrant-resistant human MCF7:CFR cells at 100 nM measured after 24 hrs; type: functional, cell-based; method in brief: as §1
MCF7:CFR [7] = test: Down regulation of n-MYC gene expression in fulvestrant-resistant human MCF7:CFR cells at 100 nM measured after 24 hrs; type: functional, cell-based; method in brief: as §1
MCF7:CFR [8] = test: Up regulation of CDKN1B gene expression in fulvestrant-resistant human MCF7:CFR cells at 100 nM measured after 24 hrs; type: functional, cell-based; method in brief: as §1
MCF7:CFR [9] = test: Growth inhibition of fulvestrant-resistant human MCF7:CFR cells at < 300 nM treated for 3 hrs followed by compound washout and measured after 5 days by Hoechst 33342 dye based imaging analysis; type: functional, cell-based
MCF7:CFR [10] = test: Growth inhibition of fulvestrant-resistant human MCF7:CFR 3D spheroid cells at 100 nM supplemented with fresh medium containing compound every 2 to 3 days for 9 days by celltitre-glo assay relative to control; type: functional
Method in brief: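 MCF-7:CFR cells seeded at 1000 cells/well in ultralow-attachment round-bottom plates and grown 24 h untreated as spheroids. Half the medium then replaced with 2× treatment medium, repeated every 2–3 days. Viability read by CellTiter-Glo 3D luminescence at day 9 and normalized to blank (medium plus reagent).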

[11] = Protein binding in plasma (unknown origin); type: ADME, cell-free; conditions: human
Method in brief: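 Protein binding reported as percent bound, ketoconazole as reference compound. Run by a contract lab.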

CYP2D6 = CYP2D6 (Homo sapiens, UniProt P10635); test: Inhibition of human CYP2D6 at 10 uM; type: ADME
Sequence of CYP2D6 (P10635 whole entry): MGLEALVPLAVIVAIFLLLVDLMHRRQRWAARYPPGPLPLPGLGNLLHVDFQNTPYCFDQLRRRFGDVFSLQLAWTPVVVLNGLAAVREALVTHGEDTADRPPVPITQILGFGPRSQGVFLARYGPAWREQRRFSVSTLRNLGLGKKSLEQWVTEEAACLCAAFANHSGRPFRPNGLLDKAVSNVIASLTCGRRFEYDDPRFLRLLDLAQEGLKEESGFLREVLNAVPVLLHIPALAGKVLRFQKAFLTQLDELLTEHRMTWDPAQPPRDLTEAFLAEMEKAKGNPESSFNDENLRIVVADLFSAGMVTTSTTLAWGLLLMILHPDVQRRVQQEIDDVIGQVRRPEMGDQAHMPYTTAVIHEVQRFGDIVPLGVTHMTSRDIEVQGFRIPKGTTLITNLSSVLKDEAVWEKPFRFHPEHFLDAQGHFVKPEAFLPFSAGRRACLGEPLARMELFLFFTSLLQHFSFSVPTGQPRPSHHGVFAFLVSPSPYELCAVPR
MCF7:TAM1 [12] = test: Antitumor activity against human MCF7:TAM1 cells xenografted in ovariectomized athymic Nude-Foxn1 mouse assessed as tumor growth inhibition at 50 mg/kg/day, po administered via gavage for 4 weeks in presence of fulvestrant; type: functional, organism-based
Method in brief: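 Orthotopic xenografts of MCF-7:Tam1 cells in 4–6 week old female ovariectomized athymic nude (nude/Foxn1) mice, established with daily tamoxifen 1.5 mg/mouse. Daily oral gavage at 50 (mg/kg)/day for 4 weeks in 0.5% (w/v) HPMC/TWEEN80 1% in water, given alongside fulvestrant 1 mg/mouse/week sc. Tumor volume measured weekly by caliper as length × width² × π/6. TGI computed from day 28 versus initial volumes, relative to vehicle.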

CCS(=O)(=O)Nc1cc(-c2cn(C)c3c(=O)[nH]ccc23)cc2c1ccn2Cc1ccc(F)cc1
IC50 [1]: 56 nM
IC50 [2]: 48 nM

Cc1cc(F)ccc1Cn1ccc2c(NS(C)(=O)=O)cc(-c3cn(C)c4c(=O)[nH]ccc34)cc21
IC50 [1]: 119 nM
IC50 [2]: 600 nM

Cc1ncc2n1-c1ccc(Cl)cc1C(c1ccccc1F)=NC2 [MIDAZOLAM]
inhibition at 10 µM (CYP3A4): 99.5%

O=c1ccc2ccccc2o1 [COUMARIN]
inhibition at 10 µM (CYP2A6): 98.2%

CCS(=O)(=O)Nc1cc(-c2cn(C)c3c(=O)[nH]ccc23)cc2c1ccn2Cc1c(C)cccc1C
IC50 [1]: 35 nM
IC50 [2]: 158 nM

Cc1cccc(C)c1Cn1ccc2c(NS(C)(=O)=O)cc(-c3cn(C)c4c(=O)[nH]ccc34)cc21
IC50 [1]: 49 nM
IC50 [2]: 175 nM

Cn1cc(-c2cc(NS(C)(=O)=O)c3ccn(CC4(C)COC4)c3c2)c2cc[nH]c(=O)c21
IC50 [1]: 134 nM
IC50 [2]: 180 nM

CC(=O)O[C@H]1C(=O)[C@@]2(C)[C@H]([C@H](OC(=O)c3ccccc3)[C@]3(O)C[C@H](OC(=O)[C@H](O)[C@@H](NC(=O)c4ccccc4)c4ccccc4)C(C)=C1C3(C)C)[C@]1(OC(C)=O)CO[C@@H]1C[C@@H]2O [PACLITAXEL]
inhibition at 10 µM (CYP2C8): 80.9%

Cn1cc(-c2cc(C(C)(C)O)c3ccn(C(C)(c4ccccn4)c4ccccn4)c3c2)c2cc[nH]c(=O)c21
IC50 [3]: 220 nM
IC50 [1]: 20 nM
IC50 [2]: 39.6 nM

CCS(=O)(=O)Nc1cc(-c2cn(C)c3c(=O)[nH]ccc23)cc2c1ccn2C(c1ccccc1)c1ccccc1
IC50 [1]: 15 nM
IC50 [2]: 83 nM

CC/C(=C(\c1ccccc1)c1ccc(OCCN(C)C)cc1)c1ccccc1
TGI (MCF7:TAM1 [4]): inactive

Cc1sc2c(c1C)C(c1ccc(Cl)cc1)=N[C@@H](CC(=O)OC(C)(C)C)c1nnc(C)n1-2
Activity (MCF7:CFR [5]): Active
IC50 [1]: 90 nM
Activity (MCF7:CFR [6]): Active
Activity (MCF7:CFR [7]): Active
Activity (MCF7:CFR [8]): Active
growth inhibition (GI) (MCF7:CFR [9]): inactive
growth inhibition (GI) (MCF7:CFR [10]): Active

CCS(=O)(=O)N(c1cccc2c1nc(-c1cn(C)c3c(=O)[nH]ccc13)n2Cc1ccc(F)cc1)S(=O)(=O)CC
IC50 [1]: 1780 nM

Cn1cc(-c2cc(NS(C)(=O)=O)c3ccn(CC4CC(F)(F)C4)c3c2)c2cc[nH]c(=O)c21
IC50 [1]: 62 nM
IC50 [2]: 161 nM

C[C@]12CC[C@@H]3c4ccc(O)cc4C[C@@H](CCCCCCCCC[S+]([O-])CCCC(F)(F)C(F)(F)F)[C@H]3[C@@H]1CC[C@@H]2O (some centres not stated)
growth inhibition (GI) (MCF7:CFR [10]): inactive

CC(=O)N1CCN(c2ccc(OCC3COC(Cn4ccnc4)(c4ccc(Cl)cc4Cl)O3)cc2)CC1 (configuration not stated) [KETOCONAZOLE]
PPB [11]: 98.35%

Cn1cc(-c2cc(NS(C)(=O)=O)c3ccn(Cc4ccc(F)cc4)c3c2)c2ccnc(O)c21
IC50 [1]: 17 nM
IC50 [2]: 96 nM

CC/C(=C(\c1ccc(O)cc1)c1ccc(OCCN(C)C)cc1)c1ccccc1
growth inhibition (GI) (MCF7:CFR [10]): inactive

Cn1cc(-c2cc(NS(C)(=O)=O)c3ccn(C(C)(c4ccccn4)c4ccccn4)c3c2)c2cc[nH]c(=O)c21
IC50 [3]: 12.7 nM
IC50 [1]: 10 nM
IC50 [2]: 12.9 nM

CCC(c1ccccn1)(c1ccccn1)n1ccc2c(NS(=O)(=O)CC)cc(-c3cn(C)c4c(=O)[nH]ccc34)cc21
IC50 [1]: 2.2 nM
IC50 [2]: 9.4 nM

COc1ccc2c(c1)[C@]13CCCC[C@@H]1[C@H](C2)N(C)CC3 [DEXTROMETHORPHAN]
inhibition at 10 µM (CYP2D6): 94.4%

CCNC(=O)C[C@@H]1N=C(c2ccc(Cl)cc2)c2cc(OC)ccc2-n2c(C)nnc21
TGI (MCF7:TAM1 [12]): Active

CCS(=O)(=O)Nc1cc(-c2cn(C)c3c(O)nccc23)cc2c1cnn2Cc1ccc(F)cc1
IC50 [1]: 25 nM
IC50 [2]: 54 nM

Cn1cc(-c2cc(NS(C)(=O)=O)cc3ccn(Cc4ccc(F)cc4)c23)c2cc[nH]c(=O)c21
IC50 [1]: 1990 nM
IC50 [2]: 1180 nM

Cn1cc(-c2cc(NS(C)(=O)=O)c3cnn(Cc4ccc(F)cc4)c3c2)c2cc[nH]c(=O)c21
IC50 [1]: 68 nM
IC50 [2]: 89 nM

Cn1cc(-c2cc(NS(C)(=O)=O)c3ccn(Cc4cccc(F)c4)c3c2)c2cc[nH]c(=O)c21
IC50 [1]: 70 nM
IC50 [2]: 174 nM

CC(C)C(=O)Nc1cc(-c2cn(C)c3c(=O)[nH]ccc23)cc2c1ccn2C(C)(c1ccccn1)c1ccccn1
IC50 [3]: 62.8 nM
IC50 [1]: 17 nM
IC50 [2]: 13 nM

CCS(=O)(=O)Nc1cccc2c1nc(-c1cn(C)c3c(=O)[nH]ccc13)n2Cc1ccc(F)cc1
IC50 [1]: 708 nM
IC50 [2]: 1430 nM

COc1nnc2ccc(N3CCC(c4ccc(OCCN5CCN(C)C(=O)[C@H]5C)cc4)CC3)nn12
growth inhibition (GI) (MCF7:CFR [10]): Active

CC(=O)Nc1cc(-c2cn(C)c3c(=O)[nH]ccc23)cc2c1ccn2C(C)(c1ccccn1)c1ccccn1
IC50 [3]: 21.6 nM
IC50 [1]: 11 nM
IC50 [2]: 8.3 nM

Cc1cc(F)cc(C)c1Cn1ccc2cc(NS(C)(=O)=O)cc(-c3cn(C)c4c(=O)[nH]ccc34)c21
IC50 [1]: 526 nM
IC50 [2]: 1400 nM

Cc1cc(F)ccc1Cn1ccc2cc(NS(C)(=O)=O)cc(-c3cn(C)c4c(=O)[nH]ccc34)c21
IC50 [1]: 3580 nM
IC50 [2]: 1000 nM
